Bounds are passed on as bounds.

Common to all, as to type: protein-complex assay
The target in assay [1] is T1, GABA-A receptor; alpha-1/beta-3/gamma-2 (Homo sapiens, UniProt P14867+P18507+P28472).
T1 sequence (P14867 whole entry): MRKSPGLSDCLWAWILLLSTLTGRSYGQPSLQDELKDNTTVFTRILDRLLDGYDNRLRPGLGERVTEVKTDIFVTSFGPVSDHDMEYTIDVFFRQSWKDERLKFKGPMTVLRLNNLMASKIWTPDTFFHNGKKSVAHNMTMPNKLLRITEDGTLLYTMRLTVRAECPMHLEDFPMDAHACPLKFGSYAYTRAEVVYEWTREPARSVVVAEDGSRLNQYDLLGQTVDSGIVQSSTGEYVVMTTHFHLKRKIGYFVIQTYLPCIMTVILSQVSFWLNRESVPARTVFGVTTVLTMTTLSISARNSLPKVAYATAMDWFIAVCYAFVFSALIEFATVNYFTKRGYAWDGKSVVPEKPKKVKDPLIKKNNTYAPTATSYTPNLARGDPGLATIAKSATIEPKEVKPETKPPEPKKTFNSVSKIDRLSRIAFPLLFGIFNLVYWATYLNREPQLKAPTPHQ
T1 sequence (P18507 whole entry): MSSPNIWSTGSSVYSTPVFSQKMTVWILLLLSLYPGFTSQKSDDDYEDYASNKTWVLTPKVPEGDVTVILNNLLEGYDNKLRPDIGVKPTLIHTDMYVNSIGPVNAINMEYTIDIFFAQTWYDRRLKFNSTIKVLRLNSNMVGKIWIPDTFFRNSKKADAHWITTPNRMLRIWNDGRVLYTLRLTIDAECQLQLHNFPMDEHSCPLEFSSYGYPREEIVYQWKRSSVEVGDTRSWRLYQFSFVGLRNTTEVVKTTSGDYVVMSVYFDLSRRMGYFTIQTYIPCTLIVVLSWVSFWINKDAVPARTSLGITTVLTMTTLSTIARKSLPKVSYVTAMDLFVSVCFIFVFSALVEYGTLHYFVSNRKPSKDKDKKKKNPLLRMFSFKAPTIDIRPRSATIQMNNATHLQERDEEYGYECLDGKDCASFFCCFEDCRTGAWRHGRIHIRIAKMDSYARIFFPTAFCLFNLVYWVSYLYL
T1 sequence (P28472 whole entry): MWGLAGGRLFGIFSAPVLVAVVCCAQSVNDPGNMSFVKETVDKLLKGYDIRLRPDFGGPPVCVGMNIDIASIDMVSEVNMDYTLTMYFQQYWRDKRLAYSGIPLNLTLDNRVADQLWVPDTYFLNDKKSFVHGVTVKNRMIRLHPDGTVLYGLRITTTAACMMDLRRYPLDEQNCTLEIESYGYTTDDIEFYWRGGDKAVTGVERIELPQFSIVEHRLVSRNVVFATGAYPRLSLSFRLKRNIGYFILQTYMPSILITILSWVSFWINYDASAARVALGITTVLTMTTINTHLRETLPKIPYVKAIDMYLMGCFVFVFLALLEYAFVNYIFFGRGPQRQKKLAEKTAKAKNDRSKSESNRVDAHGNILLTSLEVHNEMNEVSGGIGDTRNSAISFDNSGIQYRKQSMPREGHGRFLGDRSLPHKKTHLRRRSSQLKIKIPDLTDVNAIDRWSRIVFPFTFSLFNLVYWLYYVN
Description: Binding affinity for human recombinant gamma-aminobutyric-acid (GABA) A receptor alpha-1-beta-3-gamma-2.

Assay [2] deals with T2, GABA-A receptor; alpha-2/beta-3/gamma-2 (Homo sapiens, UniProt P18507+P28472+P47869).
T2 sequence (P18507 whole entry): T1 sequence (P18507 whole entry)
T2 sequence (P28472 whole entry): T1 sequence (P28472 whole entry)
T2 sequence (P47869 whole entry): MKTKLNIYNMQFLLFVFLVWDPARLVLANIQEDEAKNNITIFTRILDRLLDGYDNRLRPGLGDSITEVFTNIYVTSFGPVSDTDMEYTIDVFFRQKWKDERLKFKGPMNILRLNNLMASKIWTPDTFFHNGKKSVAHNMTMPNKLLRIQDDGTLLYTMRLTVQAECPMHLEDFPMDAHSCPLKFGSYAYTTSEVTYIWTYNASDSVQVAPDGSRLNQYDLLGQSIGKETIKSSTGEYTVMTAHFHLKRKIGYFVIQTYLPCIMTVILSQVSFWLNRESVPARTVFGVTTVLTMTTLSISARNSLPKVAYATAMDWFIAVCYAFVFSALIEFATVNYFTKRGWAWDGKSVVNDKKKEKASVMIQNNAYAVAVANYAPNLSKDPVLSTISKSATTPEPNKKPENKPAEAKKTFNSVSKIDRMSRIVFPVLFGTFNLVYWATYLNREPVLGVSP
In words: Binding affinity to human recombinant gamma-aminobutyric-acid (GABA) A receptor alpha-2-beta-3-gamma-2.

Assay [3] has as its target T3, GABA-A receptor; alpha-5/beta-3/gamma-2 (Homo sapiens, UniProt P18507+P28472+P31644).
T3 sequence (P18507 whole entry): T1 sequence (P18507 whole entry)
T3 sequence (P28472 whole entry): T1 sequence (P28472 whole entry)
T3 sequence (P31644 whole entry): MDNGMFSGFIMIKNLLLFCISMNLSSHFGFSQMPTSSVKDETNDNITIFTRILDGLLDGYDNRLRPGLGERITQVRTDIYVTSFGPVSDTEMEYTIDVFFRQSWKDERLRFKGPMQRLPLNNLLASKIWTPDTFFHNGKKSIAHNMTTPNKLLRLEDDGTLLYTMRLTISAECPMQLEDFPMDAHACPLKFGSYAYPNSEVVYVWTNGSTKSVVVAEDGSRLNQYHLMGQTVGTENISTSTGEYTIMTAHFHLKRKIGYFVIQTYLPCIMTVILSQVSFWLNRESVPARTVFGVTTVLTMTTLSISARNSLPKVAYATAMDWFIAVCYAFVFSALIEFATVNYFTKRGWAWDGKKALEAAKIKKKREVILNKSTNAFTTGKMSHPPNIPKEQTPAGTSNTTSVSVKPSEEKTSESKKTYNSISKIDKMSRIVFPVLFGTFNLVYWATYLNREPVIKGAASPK
Description: Binding affinity for human recombinant gamma-aminobutyric-acid (GABA) A receptor alpha-5-beta-3-gamma-2.

The target in assay [4] is T4, GABA-A receptor; alpha-3/beta-3/gamma-2 (Homo sapiens, UniProt P18507+P28472+P34903).
T4 sequence (P18507 whole entry): T1 sequence (P18507 whole entry)
T4 sequence (P28472 whole entry): T1 sequence (P28472 whole entry)
T4 sequence (P34903 whole entry): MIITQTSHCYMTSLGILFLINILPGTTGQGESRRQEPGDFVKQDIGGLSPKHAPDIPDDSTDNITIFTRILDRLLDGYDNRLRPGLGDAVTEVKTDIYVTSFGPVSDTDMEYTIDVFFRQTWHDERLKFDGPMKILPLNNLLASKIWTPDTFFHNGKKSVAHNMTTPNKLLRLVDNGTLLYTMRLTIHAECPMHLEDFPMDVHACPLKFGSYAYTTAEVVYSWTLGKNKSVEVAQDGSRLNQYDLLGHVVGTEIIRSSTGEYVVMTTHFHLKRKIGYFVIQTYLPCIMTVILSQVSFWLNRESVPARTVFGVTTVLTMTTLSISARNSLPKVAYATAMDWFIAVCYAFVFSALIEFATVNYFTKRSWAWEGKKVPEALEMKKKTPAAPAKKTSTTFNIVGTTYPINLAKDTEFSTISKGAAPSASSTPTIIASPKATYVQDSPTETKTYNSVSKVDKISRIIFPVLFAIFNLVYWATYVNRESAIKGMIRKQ
In words: Binding affinity for human recombinant gamma-aminobutyric-acid (GABA) A receptor alpha-3-beta-3-gamma-2.

The target in assay [5] is GABA-A receptor; alpha-6/beta-3/gamma-2 (Homo sapiens, UniProt P18507+P28472+Q16445). Description: Binding affinity for human recombinant gamma-aminobutyric-acid (GABA) A receptor alpha-6-beta-3-gamma-2. In short, it runs like this: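 Ltk⁻ cells expressing human α6β3γ2 were harvested by scraping into PBS, centrifuged at 3000g and resuspended in 10 mM KH₂PO₄/100 mM KCl (pH 7.4). Incubation was 1 h at 4 °C with filter harvest and scintillation counting.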
Sequence of GABA-A receptor; alpha-6/beta-3/gamma-2 (Q16445 whole entry, one chain of several): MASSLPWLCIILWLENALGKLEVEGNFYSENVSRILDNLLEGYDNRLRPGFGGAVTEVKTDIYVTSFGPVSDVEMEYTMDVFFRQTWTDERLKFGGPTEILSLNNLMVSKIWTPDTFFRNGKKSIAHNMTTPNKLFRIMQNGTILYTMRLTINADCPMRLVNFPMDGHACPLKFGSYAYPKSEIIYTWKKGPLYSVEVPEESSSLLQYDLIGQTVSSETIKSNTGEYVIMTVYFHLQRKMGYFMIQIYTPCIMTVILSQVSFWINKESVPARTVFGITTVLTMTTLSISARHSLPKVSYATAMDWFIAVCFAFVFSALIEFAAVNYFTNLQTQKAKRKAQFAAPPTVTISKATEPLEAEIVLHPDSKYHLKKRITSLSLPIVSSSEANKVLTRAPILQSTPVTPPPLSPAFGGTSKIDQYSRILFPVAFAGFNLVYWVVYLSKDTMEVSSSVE

For `O=C1C2C=Nc3ccccc3C2=NN1c1ccccc1` (stereo not given) [CGS-8216], the Ki was determined as 0.05 nM in assay [1]; 0.08 nM in assay [2]; 0.25 nM in assay [3]; 0.12 nM in assay [4]; 17 nM in assay [5].

For the molecule `Clc1cccn2c1nc1c3c4ccccc4nc-3c[nH]c12`, the Ki in assay [1] was more than 3000 nM; in assay [2] it was more than 3000 nM; in assay [3], more than 10000 nM; in assay [4], more than 3000 nM; in assay [5] it was more than 10000 nM.

For the molecule `COC(=O)c1cc2c(cn1)[nH]c1ccc(NCc3ccccc3)cc12`, the Ki in assay [1] is 5.42 nM; in assay [2] it was 30.2 nM; in assay [3] it was 475 nM; in assay [4], 48.9 nM; in assay [5], more than 10000 nM.

With `CCOC(=O)c1cc2c3cc(OCc4ccccc4)ccc3nc-2c[nH]1`, the Ki in assay [1] was 7.2 nM; in assay [2], 169 nM; in assay [3], 271 nM; in assay [4], 284 nM; in assay [5], more than 10000 nM.

In the case of `COc1ccc2c(c1)ncc1c(=O)n(-c3ccccc3)[nH]c12`, the Ki was found to be 1.34 nM in assay [1]; 1.31 nM in assay [2]; 0.84 nM in assay [3]; 1.26 nM in assay [4]; 2.03 nM in assay [5].

Regarding `COCc1c(SC#N)[nH]cc2nc3ccc(OCc4ccccc4)cc3c1-2`, the Ki was 25 nM in assay [1]; 82.6 nM in assay [2]; 159 nM in assay [3]; 58.8 nM in assay [4]; more than 10000 nM in assay [5].

Turning to `O=[N+]([O-])c1ccc2[nH]c3c[nH]c4c5ccccc5nc-4c3c2c1`, the Ki is 244 nM in assay [1]; 500 nM in assay [2]; 1560 nM in assay [3]; 532 nM in assay [4]; more than 10000 nM in assay [5].

Regarding `c1cnc2c3[nH]cc4[nH]c5ccccc5c4c-3nc2c1`, the inhibition constant (Ki) in assay [1] is 28 nM; in assay [2], 118 nM; in assay [3], 1000 nM; in assay [4] it was 156 nM; in assay [5], more than 10000 nM.

As to `CCCOc1ccc2c(c1)c1c(COC)c(C(=O)OCC)ncc1n2C`, the Ki is 25.6 nM in assay [1]; 105 nM in assay [2]; 161 nM in assay [3]; 164 nM in assay [4]; more than 10000 nM in assay [5].

Turning to `CCCC(=O)c1cc2c(cn1)[nH]c1ccccc12`, the Ki in assay [1] was 2.1 nM; in assay [2] it was 16 nM; in assay [3] it was 995 nM; in assay [4], 21 nM; in assay [5], more than 3000 nM.

For `CC(C)c1nc(-c2ncn3c2CN(C)C(=O)c2c(Cl)cccc2-3)no1`, the Ki in assay [1] came to 0.4 nM; in assay [2] it was 2.08 nM; in assay [3], 1.54 nM; in assay [4], 1.16 nM; in assay [5] it was 227 nM.

For the molecule `COc1ccc2c(c1)[nH]c1c2ncc2[nH]c3ccccc3c21`, the Ki in assay [1] was 3.4 nM; in assay [2], 11.7 nM; in assay [3] it was 225 nM; in assay [4] it was 11 nM; in assay [5], more than 10000 nM.

Regarding `O=c1c2cnc3ccc(Cl)cc3c2[nH]n1-c1ccccc1`, the inhibition constant (Ki) in assay [1] is 0.23 nM; in assay [2], 0.17 nM; in assay [3], 0.44 nM; in assay [4] it was 0.12 nM; in assay [5], 17.3 nM.

As for `CN1C(=O)CN=C(c2ccsc2)c2cc(Cl)ccc21`, the Ki in assay [1], in assay [2], in assay [3], in assay [4] and in assay [5] was more than 300 nM in each case.

Turning to `CCOC(=O)c1[nH]cc2nc3ccc(O)cc3c-2c1COC`, the Ki in assay [1] was 2 nM; in assay [2], 5.4 nM; in assay [3] it was 18.5 nM; in assay [4] it was 10.8 nM; in assay [5], 3000 nM.

`COC(=O)c1cc2c3cc(NCc4ccc5ccccc5c4)ccc3nc-2c[nH]1`: the Ki in assay [1] was 30.7 nM; in assay [2] it was 205 nM; in assay [3] it was 814 nM; in assay [4] it was 271 nM; in assay [5], more than 10000 nM.

As for `c1ccc2c(c1)[nH]c1cnc3c4ccncc4[nH]c3c12`, the Ki in assay [1] is 3 nM; in assay [2] it was 23.8 nM; in assay [3], 240 nM; in assay [4] it was 30.5 nM; in assay [5], more than 10000 nM.

Regarding `CCOC(=O)c1[nH]cc2nc3ccc(OC)cc3c-2c1CC`, the Ki is 1.6 nM in assay [1]; 2.9 nM in assay [2]; 1 nM in assay [3]; 2.8 nM in assay [4]; more than 1000 nM in assay [5].

For the molecule `c1ccc(COc2ccc3c(c2)[nH]c2c3ncc3[nH]c4ccccc4c32)cc1`, the Ki in assay [1] is 432 nM; in assay [2] it was 3000 nM; in assay [3], more than 10000 nM; in assay [4] it was 3000 nM; in assay [5], more than 10000 nM.

Regarding `CCOC(=O)c1[nH]cc2nc3ccc(OCc4ccc5ccccc5c4)cc3c-2c1CC`, the inhibition constant (Ki) was 183 nM in assay [1]; 291 nM in assay [2]; 270 nM in assay [3]; 300 nM in assay [4]; more than 10000 nM in assay [5].

Turning to `COC(=O)c1cc2c3cc(NC4CCCCC4)ccc3nc-2c[nH]1`, the Ki in assay [1] was 2.39 nM; in assay [2], 17.4 nM; in assay [3], 316 nM; in assay [4], 14.4 nM; in assay [5], more than 10000 nM.

As usually defined, the Ki is the equilibrium dissociation constant of an inhibitor or competing ligand from its target.

The values above are taken from ChEMBL document CHEMBL1132940, “Pharmacophore/receptor models for GABA(A)/BzR subtypes (alpha1beta3gamma2, alpha5beta3gamma2, and alpha6beta3gamma2) via a comprehensive ligand-mapping approach” (J Med Chem, 2000).
